Data set [1] can be described thus: Cytotoxicity against human WI26VA4 cells assessed as reduction in cell viability incubated for 48 hrs by MTT assay. The data set is classed as cell-based. Background: Tetrazolium dyes change colour on reduction, which living cells bring about.
The nature of data set [2]: (§1) Hemolytic activity against human RBC at 150 uM incubated for 16 hrs by spectrophotometric analysis. To be noted: human red blood cells (erythrocytes), read-out: Activity. It is filed as ADME, cell-based, Erythrocyte. The method in brief: (§2)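 Red blood cells were incubated with compound at 37 °C for 16 h, with 1% saponin as positive and PBS as negative control. Tubes were centrifuged at 2000 rpm for 3 min, and supernatant absorbance was read at 540 nm. Percent hemolysis was calculated relative to the saponin and PBS mean absorbances. Means were compared by ANOVA with Tukey test.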

In data set [3] the test system is Plasmodium falciparum. Nature of the data set: Antimalarial activity against chloroquine-resistant Plasmodium falciparum W2 infected in human RBC assessed as reduction in HRP2 level by ELISA. It is filed as functional, organism-based. To be noted: W2, Erythrocyte. Background: An ELISA detects its analyte on a solid surface through an enzyme-linked reagent.
Data set [4] can be described thus: Selectivity index, ratio of CC50 for human WI-26VA-4 cells to IC50 for chloroquine-resistant ring-stage Plasmodium falciparum W2 infected in human RBC. It is filed as toxicity. To be noted: read-out: Ratio CC50/IC50.
Data set [5] deals with Erythrocyte. Described as §1. To be noted: erythrocyte, 16 h, 150 µM. The data set is classed as ADME, cell-based. The method in brief: as §2
In data set [6] the test system is Plasmodium berghei. Put plainly: Antimalarial activity against Plasmodium berghei NK65 infected in Swiss mouse assessed as parasitemia at 5 mg/kg, po administered for 4 days and measured on day 5 post infection by Giemsa staining based microscopic analysis (reference value: 100 %). It is filed as functional. To be noted: time 4 day. The method in brief:
(§3)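 Modified Peters 4-day suppressive test in female Swiss mice infected with P. berghei NK65. Dosing was by gavage, with compounds dissolved in 5% DMSO and diluted in water. Parasitemia was read on Giemsa-stained blood smears. Inhibition of parasite multiplication = [(A−B)/A]×100, where A is the water + 5% DMSO group and B the treated group; both are group mean parasitemias.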

The subject of data set [7] is Plasmodium berghei. Put plainly: Antimalarial activity against Plasmodium berghei NK65 infected in Swiss mouse assessed as parasitemia at 5 mg/kg, po administered for 4 days and measured on day 9 post infection by Giemsa staining based microscopic analysis (reference value: 100 %). The data set is classed as functional. To be noted: time 4 day. An outline of the steps:
as §3

Data set [8] deals with Plasmodium berghei. Put plainly: Antimalarial activity against Plasmodium berghei NK65 infected in Swiss mouse assessed as parasitemia at 25 mg/kg, po administered for 4 days and measured on day 5 post infection by Giemsa staining based microscopic analysis (reference value: 100 %). To be noted: time 4 day. It is filed as functional. The method in brief: (§4)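 Modified suppressive test in female Swiss mice infected with P. berghei NK65. Compounds were solubilized in 5% DMSO, diluted in water, and given by gavage. Parasitemia was read on Giemsa-stained blood smears on days 5 and 9 post-infection. Inhibition of parasite multiplication = [(A−B)/A]×100, where A is parasitemia of the water + 5% DMSO group.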

Data set [9] relates to Plasmodium berghei. Nature of the data set: Antimalarial activity against Plasmodium berghei NK65 infected in Swiss mouse assessed as parasitemia at 15 mg/kg, po administered for 4 days and measured on day 5 post infection by Giemsa staining based microscopic analysis (reference value: 100 %). To be noted: time 4 day. The data set is classed as functional. An outline of the steps: as §4

Data set [10] deals with Ferriprotoporphyrin IX. Nature of the data set: Binding affinity to Fe(III)PPIX (unknown origin) assessed as association constant by UV-Vis spectrophotometric analysis relative to control. An outline of the steps: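 UV-vis titration against Fe(III)PPIX at pH 7.5. Hemin stock was in DMSO and diluted in aqueous DMSO with 0.2 M Tris buffer pH 7.5. A 0.3 mM compound solution in the same solvent ratio was added in aliquots to 2 mL hemin solution. The blank received the same additions, and its absorbance was subtracted. A at 402 nm (Soret band) was fitted to a 1:1 complexation model by nonlinear least squares to give K. Run in triplicate.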

For data set [11], the system named is Ferriprotoporphyrin IX. Put plainly: Binding affinity to Fe(III)PPIX (unknown origin) assessed as reduction in hypochromism by UV-Vis spectrophotometric analysis relative to control. To be noted: concentration not given here. An outline of the steps:
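Soret band (402 nm) absorbance of Fe(III)PPIX in Tris pH 7.5/aqueous DMSO was followed while 0.3 mM compound was titrated in to saturation. The blank was treated the same way to subtract compound absorbance. Hypochromism was taken as the percentage reduction in absorption intensity. Run in triplicate.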

Data set [12] concerns Plasmodium berghei. Nature of the data set: Antimalarial activity against Plasmodium berghei NK65 infected in Swiss mouse assessed as parasitemia at 25 mg/kg, po administered for 4 days and measured on day 9 post infection by Giemsa staining based microscopic analysis (reference value: 100 %). The data set is classed as functional. To be noted: time 4 day. An outline of the steps:
as §4

In data set [13] the test system is Plasmodium berghei. Put plainly: Antimalarial activity against Plasmodium berghei NK65 infected in Swiss mouse assessed as parasitemia at 15 mg/kg, po administered for 4 days and measured on day 9 post infection by Giemsa staining based microscopic analysis (reference value: 100 %). It is filed as functional. To be noted: time 4 day. The method in brief:
as §4

The subject of data set [14] is Plasmodium berghei. Nature of the data set: Antimalarial activity against Plasmodium berghei NK65 infected in Swiss mouse assessed as parasitemia at 10 mg/kg, po administered for 4 days and measured on day 5 post infection by Giemsa staining based microscopic analysis (reference value: 100 %). The data set is classed as functional. To be noted: time 4 day. The method in brief: as §4

Data set [15] concerns Plasmodium berghei. Nature of the data set: Antimalarial activity against Plasmodium berghei NK65 infected in Swiss mouse assessed as parasitemia at 10 mg/kg, po administered for 4 days and measured on day 9 post infection by Giemsa staining based microscopic analysis (reference value: 100 %). The data set is classed as functional. To be noted: time 4 day. The method in brief: as §4

pIC50: −log10 of the molar value.

Regarding `Oc1cc(O)cc(/C=N/Nc2ccnc3cc(Cl)ccc23)c1`, the CC50 (commonly the concentration at which the toxic effect on the cells reaches its halfway point) at 48 h in [1] amounted to 12.9 µM. Also, the hemolysis at 16 h, 150 µM in data set [2] was < 10%. For the same molecule, the pIC50 (as a rule, the IC50 on a negative log10 scale, so that one unit is a factor of ten) in data set [3] is 6.20. Moreover, the selectivity ratio in data set [4] stood at 20.6.

As for `Oc1ccccc1/C=N/CCNc1ccnc2cc(Cl)ccc12`, the CC50 at 48 h in data set [1] came out at 25.3 µM. In addition, the hemolysis at 16 h, 150 µM in data set [2] is < 10%. The pIC50 in [3] was 6.59. Further, the selectivity ratio in [4] is 97.4.

On to `O=C(O)c1ccc(/C=N/Nc2ccnc3cc(Cl)ccc23)cc1`, for which the CC50 at 48 h in data set [1] amounted to 82 µM. In data set [2], the hemolysis at 16 h, 150 µM was < 10%. In addition, the pIC50 in data set [3] was 6.47. In data set [4], the selectivity ratio stood at 245.

On to `CC1(C)[C@@H](O[C@@H]2OC[C@H](O[C@@H]3OC[C@@H](O)[C@H](O)[C@H]3O)[C@H](O[C@H]3O[C@H](CO)[C@@H](O)[C@H](O)[C@H]3O)[C@H]2O[C@@H]2O[C@H](CO)[C@@H](O)[C@H](O)[C@H]2O[C@H]2O[C@H](CO)[C@@H](O)[C@H](O)[C@H]2O)CC[C@]2(C)[C@H]3CCC45OCC6(CC[C@@](C)(C=O)C[C@@H]64)[C@H](O)C[C@@]5(C)[C@]3(C)CC[C@@H]12` (some centres undefined) [SAPONIN], for which, in data set [5], the Activity result is listed as “Toxic”.

As for `C[C@@H]1CC[C@H]2[C@@H](C)C(=O)O[C@@H]3O[C@@]4(C)CC[C@@H]1[C@]32OO4` [ARTEMISININ], the Activity in [6] worked out at 94.9%; in data set [7], 96.64%.

For the molecule `Oc1ccc(/C=N/Nc2ccnc3cc(Cl)ccc23)c(O)c1`, the CC50 at 48 h in data set [1] stood at 7.27 µM. The hemolysis at 16 h, 150 µM in [2] is < 10%. Besides, in data set [3], the pIC50 is 6.63. The selectivity ratio in [4] was 30.9.

In the case of `Oc1ccc(/C=N/CCNc2ccnc3cc(Cl)ccc23)c(O)c1`, the Activity was 93.7% in data set [8], 71.15% in [9], 41.01% in [12] and 40.13% in data set [13]. In data set [1], the CC50 at 48 h amounted to 171 µM. Moreover, the log K in data set [10] is 4.77. In addition, in data set [2], the hemolysis at 16 h, 150 µM is < 10%. Besides, the pIC50 in data set [3] was 6.76. For the same molecule, the inhibition (in general, the percentage by which the read-out fell short of the control) in [11] was 50.4%. Besides, the selectivity ratio in data set [4] stood at 990.

Regarding `O=Cc1ccc(/C=N/CCNc2ccnc3cc(Cl)ccc23)cc1`, the CC50 at 48 h in [1] is 138 µM. In addition, the pIC50 in data set [3] was 6.80. For the same molecule, in data set [4], the selectivity ratio came to 861.

In the case of `Oc1cc(O)cc(/C=N/CCNc2ccnc3cc(Cl)ccc23)c1`, the CC50 at 48 h in data set [1] came out at 79.3 µM. Besides, in [2], the hemolysis at 16 h, 150 µM is < 10%. For the same molecule, in data set [3], the pIC50 is 6.69. Besides, the selectivity ratio in [4] was found to be 387.

On to `CCN(CC)CCCC(C)Nc1ccnc2cc(Cl)ccc12` (centres undefined) [CHLOROQUINE], for which the Activity is reported as 94.04% in data set [14], “Non-Toxic” in data set [5] and 41.27% in data set [15]. In addition, the CC50 at 48 h in data set [1] is > 19.4 µM.

As for `O=C(O)c1ccc(/C=N/CCNc2ccnc3cc(Cl)ccc23)cc1`, the CC50 at 48 h in data set [1] was > 28.3 µM. In addition, the figures for the Activity in data set [9] and in data set [13] were 72.64% and 21.67%, respectively. In data set [2], the hemolysis at 16 h, 150 µM is < 10%. For the same molecule, in [3], the pIC50 was 6.84. Further, the selectivity ratio in data set [4] is > 195.

Take `COc1cc(/C=N/Nc2ccnc3cc(Cl)ccc23)ccc1O`: in data set [1], the half-maximal cytotoxic concentration (CC50) at 48 h came to 10.8 µM. For the same molecule, the hemolysis at 16 h, 150 µM in data set [2] is < 10%. The pIC50 in [3] was 6.63. The selectivity ratio in data set [4] amounted to 45.8.

As to `Oc1ccc(/C=N/CCNc2ccnc3cc(Cl)ccc23)cc1`, the CC50 at 48 h in data set [1] came out at 130 µM. The hemolysis at 16 h, 150 µM in data set [2] is < 10%. The pIC50 in [3] was 6.79. Further, the selectivity ratio in data set [4] was determined as 802.

The values are drawn from ChEMBL document CHEMBL4732215, “In vitro and in vivo antiplasmodial activity of novel quinoline derivative compounds by molecular hybridization” (Eur J Med Chem, 2021).
